Only some compounds are listed: those with a hit (about 1.2% of all), similar ones and a draw of the others.
ROCK2 inh – blocks human Rho kinase 2 activity; O75116; purified ROCK2, Kinase-Glo ATP depletion luminescence; inhibition, % at 6 µM; actives 0.35% (n = 60,000);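 active means inhibition above the screen-wide mean inhibition plus 3 SD, cut at about 18% in these data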;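 further: plate controls were DMSO wells for no effect and Y-27632 control wells after no-enzyme background subtraction for full effect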
JNK3 inh – JNK3 (human) kinase inhibition. P53779. purified JNK3 kinase activity, HTS. inhibition, % at 8 µM. actives 0.61% (n = 60,000). AID 746; in the data active means inhibition above about 17%;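 further: 0% = DMSO and 100% = reference inhibitor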
Target sequence (P53779 whole entry, looked up): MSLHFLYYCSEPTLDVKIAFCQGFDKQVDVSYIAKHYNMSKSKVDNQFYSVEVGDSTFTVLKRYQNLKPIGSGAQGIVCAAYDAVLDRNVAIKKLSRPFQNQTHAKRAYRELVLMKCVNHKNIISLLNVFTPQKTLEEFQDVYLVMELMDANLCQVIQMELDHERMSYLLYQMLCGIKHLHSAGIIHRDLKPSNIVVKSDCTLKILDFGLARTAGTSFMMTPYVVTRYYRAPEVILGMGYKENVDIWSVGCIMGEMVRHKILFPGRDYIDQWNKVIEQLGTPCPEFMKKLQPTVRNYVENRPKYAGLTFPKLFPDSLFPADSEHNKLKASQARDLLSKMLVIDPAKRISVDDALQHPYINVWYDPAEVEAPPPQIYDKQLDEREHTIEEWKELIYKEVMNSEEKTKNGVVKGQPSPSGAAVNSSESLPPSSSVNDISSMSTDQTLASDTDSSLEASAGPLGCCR
MMP13 inh – blocks human MMP13 activity | MMP-13 fTHP FRET cleavage, Mca fluorescence | actives 0.07% (n = 65,000) | P45452 | inhibition, % at 4 µM;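 active means inhibition above the mean of compound-free control plate wells plus 3 SD, cut at about 14% in these data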;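 further: 0% = DMSO wells and 100% = wells with reference MMP-13 inhibitor after basal subtraction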
S1P3 ag – S1P3 (human) receptor agonism | Q99500 | S1P3 NFAT-BLA reporter cells, FRET ratio; relative to 1 µM S1P, basal subtracted | activation, % at 4.5 µM | actives 0.1% (n = 60,000) | AID 373;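 active means activation above the screen-wide mean plus 3 SD, cut at about 4.5% in these data, passing the limit was not always enough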
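Assay system: stable CHO line with human S1P3, Gα16, NFAT-BLA reporter; Detection: FRET β-lactamase substrate fluorescence, excitation 405 nm, 460/535 nm emission ratio, background-subtracted; Read-out: percent activation versus median 1 µM S1P response, basal-subtracted, per plate; Incubation: cells plated overnight, compound 4 h 37 °C, substrate 2 h RT.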
S1P1 ag-PAM – agonists and agonism potentiators of human S1P1 receptor. P21453. S1P1 CRE-bla cells, forskolin, beta-lactamase FRET, potentiator mode; S1P1 agonist co-added at EC20, 2 nM; 100% = saturating reference agonist, 0% = basal. activation, % at 9.5 µM. actives 0.57% (n = 56,000). AID 449;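 active means activation above a cutoff set at the mean activation of all tested compounds plus 3 SD, cut at about 54% in these data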;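 further: forskolin at 4 µM as EC80 and the EC20 agonist is SEW2871; 100% = SEW2871 at its EC100 plus forskolin at EC80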
PKA kinase inh – blocks human protein kinase A activity | P17612 | PKA Kemptide phosphorylation, Kinase-Glo ATP luminescence | inhibition, % at 6 µM | actives 0.1% (n = 65,000);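 active means inhibition above the screen-wide mean inhibition plus 3 SD, cut at about 21% in these data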
Numbers without * were called inactive; . = not tested or not shown.

SMILES	ROCK2 inh	JNK3 inh	MMP13 inh	S1P3 ag	S1P1 ag-PAM	PKA kinase inh
CC(CCc1ccccc1)NC(=O)C1CCN(S(=O)(=O)c2cnc[nH]2)CC1 (configuration not stated)	1	0	-4	0	-2	-1
Cc1ccnc(NC(=O)CSc2cc(=O)n(C)c3ccccc23)c1	-5	26*	-4	-1	-3	-7
CCc1nc(SCC(=O)NCCc2ccc(OC)c(OC)c2)c2c(=O)n(C)c(=O)n(C)c2n1	6	-5	2	0	5	6
O=S(=O)(CCSc1ccccn1)c1nc2ccccc2s1	8	1	3	-1	88*	12
CCn1c(COc2ccccc2C)nnc1SCC(=O)CC(=O)Nc1ccccc1	-3	-1	-3	-1	25	2
COc1cc(NC(=O)c2ccc(COc3ccccc3Br)o2)cc(OC)c1OC	1	20*	-6	-1	16	-1
COc1cc2[nH]c3c(N4CCN(c5ccccn5)CC4)ncnc3c2cc1OC	6	4	-78	-1	-19	11
CC(=NCCCn1ccnc1)C1=C(O)c2ccccc2C1=O	5	29*	1	-1	-3	7
Cc1ccccc1NC(=O)Cn1c(C)nc2ccc(NC(=O)C3CC3)cc2c1=O	19*	-3	1	-1	2	10
Cc1ccc(S(=O)(=O)NCCCOC(=O)Nc2ccncc2)cc1	23*	-1	-2	-1	-9	18
O=C(O)CCNS(=O)(=O)c1ccc(Oc2ccccc2)cc1	-1	8	8	0	-2	0
Nc1ccc(N2CCOCC2)c(Cl)c1	-2	-1	3	-1	93*	2
Cc1cccc(NC(=O)CSc2n[nH]c(-c3ccncc3)n2)c1	17	1	-4	1	-4	21*
COc1ccccc1CC(=O)N(CCC#N)CCC#N	-2	0	-4	0	-6	-1
CC(=O)N1C=CN(C(C)=O)C(c2cn(C)c3ccccc23)C1c1cn(C)c2ccccc12 (configuration not stated)	5	7	5	-2	69*	12
COc1ccc(C2/C(=C(\O)c3ccc4c(c3)OCCO4)C(=O)C(=O)N2CCCN(C)C)c(OC)c1 (configuration not stated)	2	4	-1	0	-13	2
O=C(c1cc2c(=O)oc3ccccc3c2s1)N1CCN(c2ncccn2)CC1	5	1	0	0	-35	2
c1ccc(-n2ncc3c(NCc4ccco4)ncnc32)cc1	3	20*	6	-1	.	-4
CC1=CC(=C2C(=O)c3ccccc3C2=O)C=C(C)N1C	0	21*	3	0	-17	-1
Cc1ccc2c(c1)nnn2C1CCN(CC(=O)Nc2ccc3c(c2)OCCO3)CC1	2	6	0	0	-2	0
CCCCc1c(O)n2c(nc3ccccc32)[nH]c1=O	7	3	0	-1	-1	10
CC1(c2ccc3noc(-c4ccc(Cl)cc4)c3c2)OCCO1	3	4	-1	0	4	10
CCOC(=O)c1cc(C)n(S(=O)(=O)c2ccc(C)cc2)c1C	5	3	0	-1	-2	6
Cc1cccc(N=C(N2CCOCC2)P(=O)(N2CCOCC2)N2CCOCC2)c1	.	.	1	.	.	5
Nc1nc2ccccc2n1C(=O)CCc1ccccc1	146*	-2	-1	0	-10	4
CCNc1nc2c(c(=O)n(C)c(=O)n2C)n1Cc1ccc(Cl)cc1	-2	4	4	-2	61*	4
Cc1cc(C)nc(SCC2COc3ccccc3O2)n1 (configuration not stated)	4	1	-6	0	-18	7
CCn1c(C)csc1=NC(=O)c1ccccc1O	-1	23*	-1	-1	-7	0
Cc1ccccc1-n1nc(C)c2cc(C(=O)NCc3cccnc3)sc21	0	57*	-18	0	-6	3

Source: PubChem (The Scripps Research Institute Molecular Screening Center)
